Assay results pooled from the literature.
Lines come from different studies, so protocols differ.
ERBB2: Receptor tyrosine-protein kinase erbB-2 (ERBB2, Homo sapiens, UniProt P04626)

Structure (SMILES) | target | test | setting | endpoint | result
CN(C)C/C=C/C(=O)Nc1cc2c(Nc3ccc(F)c(Cl)c3)ncnc2cc1O[C@H]1CCOC1 | ERBB2 | cell-free assay, competition with immobilised ligand | 10 µM | inhibition | ~100%
CC(C)OC(=O)CNc1cccc(CN(Cc2ccc(-n3cccn3)cc2)S(=O)(=O)c2cccnc2)n1 | Alpha-2A adrenergic receptor (ADRA2A, Homo sapiens, UniProt P08913) | ligand displacement, radioligand | 10 µM | inhibition | 4%
C=CC(=O)N1CCCN(C(=O)c2cc(Sc3cnc(NC(=O)C4CC4)s3)c(C)cc2OC)C[C@H]1C | Tyrosine-protein kinase ITK/TSK (ITK, Homo sapiens, UniProt Q08881) | enzyme activity, inhibitor | 1 µM | inhibition | > 95%
O=C(COP(=O)(O)O)[C@@H](O)[C@H](O)[C@H](O)COP(=O)(O)O | Son of sevenless homolog 1 (SOS1, Homo sapiens, UniProt Q07889) | thermal stability | 5 mM, lysate | ΔTm | -6.2 °C
CCc1nn(C)c2nc(-c3ccc(C(=O)O)cc3)nc(NCc3ccc(F)cc3)c12 | cGMP-dependent 3',5'-cyclic phosphodiesterase (PDE2A, Homo sapiens, UniProt O00408) | enzyme activity, inhibitor, radiometric | 10 µM | inhibition | 35.7%
Cc1cc([C@@H](C)Nc2ccccc2C(=O)O)c2nc(N3CCC(F)(F)CC3)c(C#N)c(=O)n2c1 | Tyrosine-protein kinase ABL1, phosphorylated (ABL1, Homo sapiens, UniProt P00519) | binding, competition with immobilised ligand | 1 µM | remaining binding | 100%
COc1cc(-c2cncc3c2CN(C)Cc2cc(N4CCNCC4)ccc2-3)cc(OC)c1OC | ERBB2 | enzyme activity, inhibitor | 1 µM | remaining activity | 106%
C=CC(=O)N1CCC(COCC(=O)N2CCN(c3nc(-c4cnc(N)nc4C(F)F)nc(N4CCOC[C@@H]4C)n3)CC2)CC1 | Mitogen-activated protein kinase kinase kinase 2 (MAP3K2, Homo sapiens, UniProt Q9Y2U5) | binding, competition with immobilised ligand | 1 µM | remaining binding | 97%
O=C(O)CNc1cccc(CN(Cc2ccc(-n3cccn3)cc2)S(=O)(=O)c2cccnc2)n1 | Carbonic anhydrase 1 (CA1, Homo sapiens, UniProt P00915) | enzyme activity, inhibitor | 10 µM | inhibition | 0%
CNc1ncc2c(/C=C/C(=O)N3CCC(OC)CC3)nn(Cc3cccc(C(F)(F)F)c3)c2n1 | Tyrosine-protein kinase ABL1 (ABL1, Homo sapiens, UniProt P00519) | enzyme activity, inhibitor, radiometric | 1 µM | remaining activity | 92%
